Experimental data of several laboratories.
Each line is one published result; the experiments were not run side by side.
PLG trypsin-like site: Plasminogen, trypsin-like site (PLG, Homo sapiens, UniProt P00747)
OPRD1: Delta-type opioid receptor (OPRD1, Homo sapiens, UniProt P41143)
CA2: Carbonic anhydrase 2 (CA2, Homo sapiens, UniProt P00918)
gag-pol reverse transcriptase: Gag-Pol polyprotein, reverse transcriptase (gag-pol, Human immunodeficiency virus 1, UniProt P03366)

`CC(C)(C)[C@H](NC(=O)[C@H](CCONC(=N)N)NC(=O)Cc1ccc(CNC(=N)N)cc1)C(=O)N[C@@H](CCCCN)C(=O)NCc1ccc(C(=N)N)cc1` gave a Ki of 28 µM (PLG trypsin-like site; enzyme activity, inhibitor; pH 8).
`CNC[C@H](Cc1ccc(O)cc1)NC[C@H](Cc1ccc(O)cc1)NCC1CCC(C)CC1` (some centres unmarked) has an IC50 of > 10 µM (OPRD1; cell-free assay).
`O=C(CCCOc1cccc(Br)c1)N[C@H]1C[C@@H]2C[C@@H]2C1=O` (relative stereo) has an EC50 of 0.2 µM (Transcriptional activator protein LasR (lasR, Pseudomonas aeruginosa, UniProt P25084, A127W); reporter gene, agonist).
For `Cc1ccnc(S)c1`, the Ki was 7000 µM (CA2; enzyme activity, inhibitor, absorbance; pH 8).
With `COc1cc(C(=O)N2CC[C@@H](O)[C@@H](N)C2)cc2nc(-c3cc4ccccc4n3CC3CC3)n(C)c12` the EC50 was 50.1 µM (5-hydroxytryptamine receptor 3A (HTR3A, Homo sapiens, UniProt P46098); calcium signal, agonist).
`On1ccc2ccccc2c1=S` gave a Ki of 15 µM (CA2; enzyme activity, inhibitor, absorbance; pH 8).
For `CCC(C)[C@@H](CNC)N1CCN(CCC2CC3CCC2C3)[C@H](C(C)C)C1` (some centres unmarked), the IC50 was > 10 µM (OPRD1; cell-free assay).
The EC50 of `CS(=O)(=O)c1cccc(OCCCC(=O)N[C@H]2C[C@@H]3C[C@@H]3C2=O)c1` (relative stereo) is reported as 0.35 µM (Transcriptional activator protein LasR (lasR, Pseudomonas aeruginosa, UniProt P25084, A127W/Y93F); reporter gene, agonist).
For `CC(C)(C)[C@H](NC(=O)[C@H](CCCNC(=N)N)NC(=O)Cc1ccc(CNC(=N)N)cc1)C(=O)N[C@@H](CCCNC(=N)N)C(=O)NCc1ccc(C(=N)N)cc1`, the Ki was 3.5 µM (PLG trypsin-like site; enzyme activity, inhibitor; pH 8).
With `CCC(C)[C@@H](CNC)N1CCN(CCCC2CCCCC2)[C@H](C(C)C)C1` (some centres unmarked) the IC50 was > 10 µM (OPRD1; cell-free assay).
For `CC(C)(C)[C@H](NC(=O)[C@H](CCCNC(=N)N)NC(=O)Cc1ccc(CNC(=N)N)cc1)C(=O)N[C@@H](CCONC(=N)N)C(=O)NCc1ccc(C(=N)N)cc1`, the Ki was 3.1 µM (PLG trypsin-like site; enzyme activity, inhibitor; pH 8).
`O=c1c(O)c(-c2ccc(O[C@@H]3O[C@H](CO)[C@@H](O)[C@H](O)[C@H]3O)c(O)c2)oc2cc(O)cc(O)c12` gave a Ki of 0.0222 µM (CA2; enzyme activity, inhibitor, absorbance).
The IC50 of `Cc1cn([C@@H]2CC[C@H](OC(C(=O)O)C(=O)O)C2)c(=O)[nH]c1=O` is reported as 20 µM (gag-pol reverse transcriptase; enzyme activity, inhibitor, radiometric).
`Cc1cc(/C=C/C#N)cc(C)c1Nc1ccnc(Nc2ccc(C#N)cc2)n1` has a Kd of 2.53 µM (gag-pol reverse transcriptase; binding, SPR).
`CCC(C)[C@@H](CNC)N1CCN(CCC23CC4CC(CC(C4)C2)C3)[C@H](C(C)C)C1` (some centres unmarked) gave an IC50 of > 10 µM (OPRD1; cell-free assay).
For `On1ccccc1=S`, the Ki was 567 µM (CA2; enzyme activity, inhibitor, absorbance).
With `CC[C@H](C)[C@H](NC(=O)[C@H](Cc1ccccc1)NC(=O)[C@H](CC(=O)O)NC(=O)[C@H](CCCNC(=N)N)NC(=O)[C@@H](NC(=O)[C@H](C)NC(=O)[C@H](CC(C)C)NC(=O)[C@H](CC(N)=O)NC(=O)[C@H](CC(=O)O)NC(=O)[C@H](CC(C)C)NC(=O)[C@@H](NC(=O)[C@@H](NC(=O)[C@H](CO)NC(=O)[C@H](CCSC)NC(=O)[C@H](CCC(=O)O)NC(=O)[C@H](CC(=O)O)NC(=O)[C@H](CO)NC(=O)[C@H](Cc1ccccc1)NC(=O)[C@H](CO)NC(=O)CNC(=O)[C@H](CC(=O)O)NC(=O)[C@H](C)NC(=O)[C@@H](N)Cc1c[nH]cn1)[C@@H](C)O)[C@@H](C)CC)[C@@H](C)O)C(=O)N[C@@H](CC(N)=O)C(=O)N[C@@H](Cc1c[nH]c2ccccc12)C(=O)N[C@@H](CC(C)C)C(=O)N[C@H](C(=O)N[C@@H](CCC(N)=O)C(=O)N[C@H](C(=O)N[C@@H](CCCCN)C(=O)N[C@H](C(=O)N[C@H](C(=O)N[C@@H](CC(=O)O)C(=O)O)[C@@H](C)O)[C@@H](C)CC)[C@@H](C)O)[C@@H](C)CC` the EC50 was > 1 µM (Gastric inhibitory polypeptide receptor (GIPR, Homo sapiens, UniProt P48546); reporter gene, agonist, luciferase).
